In ChEMBL document CHEMBL4368933, “Structure-activity relationship of leucyladenylate sulfamate analogues as leucyl-tRNA synthetase (LRS)-targeting inhibitors of Mammalian target of rapamycin complex 1 (mTORC1)” (Bioorg Med Chem, 2019):
Active and inactive are the calls of the source. The rule behind the calls is not given here.

Key:
[1] = test system: HEK293; test: Effect on leucine-induced AKT levels in human HEK293 cells at 200 uM preincubated for 50 mins followed by leucine-stimulation and measured after 10 mins by Western blot analysis; type: functional, cell-based
[2] = target: Leucine--tRNA ligase, cytoplasmic (Homo sapiens) (UniProt Q9P2J5); test: Inhibition of Leucyl-tRNA synthetase-mediated mTORC1 signaling activation in human HEK293 cells assessed as reduction in leucine-induced S6K phosphorylation at 200 uM preincubated for 50 mins followed by leucine-stimulation and measured after 10 mins by Western blot analysis; type: cell-based
Sequence of Leucine--tRNA ligase, cytoplasmic (Homo sapiens) (Q9P2J5 whole entry, looked up): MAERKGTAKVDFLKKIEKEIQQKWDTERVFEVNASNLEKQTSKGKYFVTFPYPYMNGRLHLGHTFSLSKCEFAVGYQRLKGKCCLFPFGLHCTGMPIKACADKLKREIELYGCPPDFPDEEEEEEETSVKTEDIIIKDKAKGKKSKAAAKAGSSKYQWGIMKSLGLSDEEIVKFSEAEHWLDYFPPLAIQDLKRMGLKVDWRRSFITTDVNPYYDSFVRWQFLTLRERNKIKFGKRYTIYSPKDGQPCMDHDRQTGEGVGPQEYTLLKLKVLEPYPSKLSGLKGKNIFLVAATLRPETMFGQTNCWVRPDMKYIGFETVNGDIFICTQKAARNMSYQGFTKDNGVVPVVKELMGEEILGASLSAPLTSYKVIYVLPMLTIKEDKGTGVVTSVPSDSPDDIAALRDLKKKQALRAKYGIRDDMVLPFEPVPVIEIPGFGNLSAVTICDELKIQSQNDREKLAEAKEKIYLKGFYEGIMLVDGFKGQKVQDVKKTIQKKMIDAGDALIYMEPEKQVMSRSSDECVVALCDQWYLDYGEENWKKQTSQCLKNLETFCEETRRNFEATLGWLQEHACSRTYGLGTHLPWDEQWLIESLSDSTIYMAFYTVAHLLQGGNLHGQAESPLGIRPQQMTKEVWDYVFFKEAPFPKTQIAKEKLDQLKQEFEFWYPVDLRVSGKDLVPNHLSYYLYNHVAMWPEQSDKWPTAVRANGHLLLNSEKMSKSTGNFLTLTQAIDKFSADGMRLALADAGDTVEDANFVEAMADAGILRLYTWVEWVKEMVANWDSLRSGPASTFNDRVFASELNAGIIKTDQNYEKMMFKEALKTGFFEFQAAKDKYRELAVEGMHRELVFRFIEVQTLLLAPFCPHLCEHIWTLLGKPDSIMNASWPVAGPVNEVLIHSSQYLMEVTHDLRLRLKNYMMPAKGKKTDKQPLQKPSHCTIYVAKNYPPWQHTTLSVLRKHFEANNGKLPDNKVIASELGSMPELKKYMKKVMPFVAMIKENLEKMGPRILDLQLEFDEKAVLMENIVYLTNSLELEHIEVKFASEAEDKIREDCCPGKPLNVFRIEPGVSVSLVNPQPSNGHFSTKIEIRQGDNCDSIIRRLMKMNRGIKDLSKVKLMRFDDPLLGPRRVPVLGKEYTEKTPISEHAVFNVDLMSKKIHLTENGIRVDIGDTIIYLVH
Procedure, shortened: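 HEK293 cells pretreated with test agent at a fixed 200 µM, alongside rapamycin (100 nM) and leucinol (800 µM) as references. mTORC1 then activated by adding leucine for 10 min. S6K phosphorylation read by Western blot.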

[3] = target: mTORC2 (Homo sapiens) (UniProt P42345+Q6R327+Q9BVC4+Q9BPZ7); test: Inhibition of mTORC2 signaling in human HEK293 cells assessed as reduction in leucine-induced AKT phosphorylation at 200 uM preincubated for 50 mins followed by leucine-stimulation and measured after 10 mins by Western blot analysis; type: cell-based
[4] = test system: MRC5; test: Antiproliferative activity against human MRC5 cells after 72 hrs by SRB assay; type: cell-based; settings: MRC5, 72 h
Procedure, shortened: (§1)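 Colorimetric growth assay with IC50 values derived; etoposide as positive control. Cell lines: A549 (lung cancer), HCT116 (colon cancer), MDA-MB-231 (breast cancer), SK-Hep-1 (liver cancer), SNU638 (stomach cancer), MRC5 (normal lung […]).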

[5] = target: Leucine--tRNA ligase, cytoplasmic (Homo sapiens) (UniProt Q9P2J5); test: Inhibition of Leucyl-tRNA synthetase-mediated mTORC1 signaling activation in human HEK293 cells assessed as reduction in leucine-induced S6K phosphorylation preincubated for 50 mins followed by leucine-stimulation and measured after 10 mins by Western blot analysis; type: cell-based
Procedure, shortened: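 HEK293 cells pretreated at 20, 50, 100 and 200 µM. Leucine then added for 10 min to activate mTORC1. Dose dependence of leucine-induced S6K phosphorylation assessed by Western blot.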

[6] = test system: HCT-116; test: Antiproliferative activity against human HCT116 cells after 72 hrs by SRB assay; type: functional, cell-based; settings: HCT-116, 72 h; procedure, shortened: as §1
[7] = test system: MDA-MB-231; test: Antiproliferative activity against human MDA-MB-231 cells after 72 hrs by SRB assay; type: functional, cell-based; settings: MDA-MB-231, 72 h; procedure, shortened: as §1
[8] = test system: SNU-638; test: Antiproliferative activity against human SNU638 cells after 72 hrs by SRB assay; type: functional, cell-based; settings: SNU-638, 72 h; procedure, shortened: as §1
[9] = test system: A549; test: Antiproliferative activity against human A549 cells after 72 hrs by SRB assay; type: functional, cell-based; settings: A549, 72 h; procedure, shortened: as §1
[10] = test system: SK-HEP1; test: Antiproliferative activity against human SKHEP1 cells after 72 hrs by SRB assay; type: functional, cell-based; settings: SK-HEP1, 72 h; procedure, shortened: as §1

SMILES | Activity [1] | inhibition [2] | inhibition [3] | IC50 [4] [µM] | inhibition [5] | IC50 [6] [µM] | IC50 [7] [µM] | IC50 [8] [µM] | IC50 [9] [µM] | IC50 [10] [µM]
CC(C)[C@@H](O)[C@H](O)C(=O)NS(=O)(=O)OC[C@@H]1C[C@@H](O)[C@H](n2cnc3c(N)ncnc32)O1 | inactive | inactive | inactive |  |  |  |  |  |  | 
CC(C)[C@H](O)[C@@H](O)C(=O)NS(=O)(=O)OC[C@H]1O[C@@H](n2cnc3c(N)ncnc32)[C@H](O)[C@@H]1O | inactive | inactive | inactive |  |  |  |  |  |  | 
CNc1ncnc2c1ncn2[C@@H]1O[C@H](COS(=O)(=O)NC(=O)[C@H](O)[C@@H](O)C(C)C)[C@@H](O)[C@H]1O | inactive | inactive | inactive |  |  |  |  |  |  | 
CC(C)C[C@H](O)C(=O)NS(=O)(=O)OC[C@H]1O[C@@H](n2cnc3c(N)ncnc32)[C@H](O)[C@@H]1O | inactive | Active | inactive | 16.6 | Dose-dependent effect | 3.47 | 2.61 | 4.5 | 1 | 1.76
CC(C)[C@@H](O)[C@H](O)C(=O)NS(=O)(=O)OC[C@H]1O[C@@H](n2cnc3c(N)ncnc32)C[C@@H]1O | inactive | Active | inactive | > 20 | Dose-dependent effect | 6.52 | 6.27 | 4.72 | 5.04 | 5.74
CC(C)[C@@H](O)[C@H](O)C(=O)NS(=O)(=O)OC[C@H]1O[C@@H](n2cnc3c(N)nc(I)nc32)[C@H](O)[C@@H]1O | inactive | Active | inactive |  |  |  |  |  |  | 
CC(C)[C@@H](O)[C@H](O)C(=O)NS(=O)(=O)OC[C@H]1O[C@@H](n2cnc3c(N)ncnc32)[C@H](O)[C@@H]1O | inactive | Active | inactive |  |  |  |  |  |  | 
Nc1ncnc2c1ncn2[C@@H]1O[C@H](COS(=O)(=O)NC(=O)[C@@H](O)[C@H](O)C2CC2)[C@@H](O)[C@@H]1O |  | Active |  | > 20 |  | 9.14 | 17.8 | 5.7 | 6.93 | 7.26
